Published values gathered from unrelated publications.
Read-out: cell growth or viability

SMILES	cell line	assay	setting	endpoint	value
Cc1noc2c1-c1ccccc1C(c1ccc(Cl)cc1)=N[C@H]2CC(N)=O	Kasumi 1	ATP luminescence	72 h	IC50	263 nM
COc1cc2c3c(n(CCCNCCO)c(=O)c2cc1OC)-c1nc2c(cc1C3=O)OCO2	Kasumi 1	MTS	72 h	IC50	530 nM
C=C(F)C(=O)N1CCN(c2nc(OC[C@@H]3CCCN3C)nc3c2CCN(c2cccc4cccc(Cl)c24)C3)C[C@@H]1CC#N	SW480	ATP luminescence	3D culture	IC50	> 1000 nM
C=CC(=O)NC1CCN(c2ncc3ncnc(Nc4ccc(Oc5ccc6c(c5)ncn6C)c(C)c4)c3n2)CC1	GP2d			EC50	12.3 µM
O=C(NO)c1ccc(CNc2nc3cccc(-c4ccc5c(c4)OCO5)n3n2)cc1	A498	SRB		GI50	510 nM
C=CC(=O)N1CCN(c2nc(=O)n(-c3c(C)ccnc3C(C)C)c3nc(-c4c(O)cccc4F)c(F)cc23)[C@@H](C)C1	SW480	ATP luminescence		IC50	> 10000 nM
Cc1cccc(-c2[nH]c(CNc3ccccc3F)nc2-c2ccc3ncnn3c2)n1	MM1.S	XTT		IC50	~1500 nM
CC1(C)CCC(CN2CCN(c3ccc(C(=O)NS(=O)(=O)c4ccc(NCC5CCOCC5)c([N+](=O)[O-])c4)c(Oc4cnc5[nH]ccc5c4)c3)CC2)=C(c2ccc(Cl)cc2)C1	Toledo	ATP luminescence	48 h	IC50	71 nM
COc1cc2c3c(n(CCCNC(C)C)c(=O)c2cc1OC)-c1nc2c(cc1C3=O)OCO2	Kasumi 1	MTS	72 h	IC50	432 nM
CC(C)c1ccccc1[C@@H]1CCCN1C1CC2(CCN(c3ccc(C(=O)NS(=O)(=O)c4ccc(NC[C@H]5CC[C@](C)(O)CC5)c([N+](=O)[O-])c4)c(Oc4cnc5[nH]ccc5c4)c3)CC2)C1	Toledo	ATP luminescence	48 h	IC50	4.6 nM
CC1(CN)CCN(c2cnc3c(Sc4ccncc4Cl)n[nH]c3n2)CC1	HGC-27	CCK-8	96 h	IC50	4830 nM
Nc1cccc2c1C(=O)N(C1CCC(=O)NC1=O)C2=O (stereo not drawn)	MM1.S	XTT		IC50	~300 nM
